According to ChEMBL document CHEMBL3352316, “Optimization of physicochemical properties and safety profile of novel bacterial topoisomerase type II inhibitors (NBTIs) with activity against Pseudomonas aeruginosa” (Bioorg Med Chem, 2014):
≈ marks a conversion by molar mass, not a printed value.

Legend:
[1] = Aqueous solubility of the compound; type: physicochemical; details: buffer
Pseudomonas aeruginosa [2] = assay: Antimicrobial activity against Pseudomonas aeruginosa PAO1 after 18 to 20 hrs by broth microdilution; type: functional
Summary of the method: (§1)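 Broth microdilution followed CLSI guidelines in Mueller Hinton broth. Inocula were grown 18–20 h at 35 °C on blood agar. Compound in DMSO was tested in doubling dilutions from 64 to 0.06 µg/mL, at 2% DMSO final. Plates were incubated 18–20 h and read at OD 620 nm. MIC was taken as the concentration giving >90% growth inhibition.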

Escherichia coli [3] = assay: Antimicrobial activity against Escherichia coli W3110 after 18 to 20 hrs by broth microdilution; type: functional; details: K-12 substr. W3110; summary of the method: as §1
Staphylococcus aureus = assay: Antimicrobial activity against methicillin-susceptible Staphylococcus aureus after 18 to 20 hrs by broth microdilution; type: functional; summary of the method: as §1
[4] = Inhibition of Escherichia coli topoisomerase IV ATPase activity
Pseudomonas aeruginosa [5] = assay: Antimicrobial activity against Pseudomonas aeruginosa clinical isolate after 18 to 20 hrs by broth microdilution; type: functional; summary of the method: as §1
Escherichia coli [6] = assay: Antimicrobial activity against Escherichia coli after 18 to 20 hrs by broth microdilution; type: functional; summary of the method: as §1
Klebsiella pneumoniae = assay: Antimicrobial activity against Klebsiella pneumoniae after 18 to 20 hrs by broth microdilution; type: functional; summary of the method: as §1
[7] = Fraction unbound in human plasma by LC/MS-MS analysis; type: ADME, cell-free
Summary of the method: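 Equilibrium dialysis: 10 µM compound was spiked into human plasma against phosphate buffer and rotated at 37 °C for 16 h. Plasma and buffer concentrations were quantified by LC/MS–MS with a C18 column and ESI MRM detection.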

[8] = Partition co-efficient, log D of the compound at pH 7.4 by shake flask method; type: physicochemical; details: buffer
Summary of the method: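 Shake-flask method with 10 mM phosphate buffer pH 7.4 against n-octanol, shaken 1 h at 1200 rpm to equilibrium. Analysis was by LC/UV with MS confirmation.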

[9] = target: Voltage-gated inwardly rectifying potassium channel KCNH2 (Homo sapiens, UniProt Q12809); assay: Inhibition of human ERG by cell-based patch clamp method
Voltage-gated inwardly rectifying potassium channel KCNH2, sequence (Q12809 whole entry): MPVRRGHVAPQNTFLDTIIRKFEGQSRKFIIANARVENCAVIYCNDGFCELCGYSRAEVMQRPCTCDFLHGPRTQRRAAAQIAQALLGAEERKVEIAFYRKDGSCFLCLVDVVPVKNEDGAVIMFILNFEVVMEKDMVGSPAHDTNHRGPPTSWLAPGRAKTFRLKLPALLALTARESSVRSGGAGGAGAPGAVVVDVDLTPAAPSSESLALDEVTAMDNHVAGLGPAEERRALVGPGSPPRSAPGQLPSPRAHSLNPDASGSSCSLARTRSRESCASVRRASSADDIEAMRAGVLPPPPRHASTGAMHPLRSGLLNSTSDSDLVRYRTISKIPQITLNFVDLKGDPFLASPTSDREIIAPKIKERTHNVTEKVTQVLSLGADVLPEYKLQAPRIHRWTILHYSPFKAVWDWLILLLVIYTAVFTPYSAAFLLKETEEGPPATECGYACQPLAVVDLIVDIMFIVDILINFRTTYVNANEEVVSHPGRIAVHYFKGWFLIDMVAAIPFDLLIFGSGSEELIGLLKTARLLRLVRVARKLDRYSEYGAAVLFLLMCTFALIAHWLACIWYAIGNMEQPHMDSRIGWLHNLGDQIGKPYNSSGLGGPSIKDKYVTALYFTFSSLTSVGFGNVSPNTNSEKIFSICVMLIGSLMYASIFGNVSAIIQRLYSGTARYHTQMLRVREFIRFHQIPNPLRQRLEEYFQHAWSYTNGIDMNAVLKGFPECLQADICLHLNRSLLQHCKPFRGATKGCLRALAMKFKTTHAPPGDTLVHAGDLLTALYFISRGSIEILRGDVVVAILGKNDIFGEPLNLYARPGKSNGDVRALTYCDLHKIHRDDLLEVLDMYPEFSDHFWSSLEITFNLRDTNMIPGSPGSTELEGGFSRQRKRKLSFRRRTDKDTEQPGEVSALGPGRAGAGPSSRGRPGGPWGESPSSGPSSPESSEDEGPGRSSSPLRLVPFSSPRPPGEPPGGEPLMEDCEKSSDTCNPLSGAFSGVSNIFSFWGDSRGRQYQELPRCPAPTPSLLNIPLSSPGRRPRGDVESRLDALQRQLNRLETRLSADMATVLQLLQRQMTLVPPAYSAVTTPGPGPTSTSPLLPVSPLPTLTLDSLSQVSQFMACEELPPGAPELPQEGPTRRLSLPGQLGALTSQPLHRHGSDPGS

[10] = Clearance in rat at 10 mg/kg, iv; type: ADME, organism-based; parameters: dose 10 mg/kg, route intravenous; details: in vivo
Summary of the method: (§2)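 Male rats (Wistar Han) and Beagle dogs received 10 mg/kg as a 15 min iv infusion. Serial 200 µL whole-blood samples were taken from 0 to 24 h. Plasma levels were measured by LC–MS/MS against a standard curve after methanol protein precipitation. Parameters were estimated non-compartmentally.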

[11] = Volume of distribution in rat at 10 mg/kg, iv; type: ADME, organism-based; parameters: dose 10 mg/kg, route intravenous; details: in vivo; summary of the method: as §2
[12] = Half life in rat at 10 mg/kg, iv; type: ADME, organism-based; parameters: dose 10 mg/kg, route intravenous; details: in vivo; summary of the method: as §2
[13] = AUC in rat at 10 mg/kg, iv; type: ADME, organism-based; parameters: dose 10 mg/kg, route intravenous; details: plasma; summary of the method: as §2
[14] = Clearance in beagle dog at 10 mg/kg, iv; type: ADME, organism-based, Canis lupus familiaris; parameters: dose 10 mg/kg, route intravenous; details: in vivo; summary of the method: as §2
[15] = Volume of distribution in beagle dog at 10 mg/kg, iv; type: ADME, organism-based, Canis lupus familiaris; parameters: dose 10 mg/kg, route intravenous; details: in vivo; summary of the method: as §2
[16] = Half life in beagle dog at 10 mg/kg, iv; type: ADME, organism-based, Canis lupus familiaris; parameters: dose 10 mg/kg, route intravenous; details: in vivo; summary of the method: as §2
[17] = AUC in beagle dog at 10 mg/kg, iv; type: ADME, organism-based, Canis lupus familiaris; parameters: dose 10 mg/kg, route intravenous; details: plasma; summary of the method: as §2
[18] = target: Sodium-dependent noradrenaline transporter (Homo sapiens) (UniProt P23975); assay: Inhibition of NET (unknown origin) at 30 uM
Sodium-dependent noradrenaline transporter (Homo sapiens), sequence (P23975 whole entry): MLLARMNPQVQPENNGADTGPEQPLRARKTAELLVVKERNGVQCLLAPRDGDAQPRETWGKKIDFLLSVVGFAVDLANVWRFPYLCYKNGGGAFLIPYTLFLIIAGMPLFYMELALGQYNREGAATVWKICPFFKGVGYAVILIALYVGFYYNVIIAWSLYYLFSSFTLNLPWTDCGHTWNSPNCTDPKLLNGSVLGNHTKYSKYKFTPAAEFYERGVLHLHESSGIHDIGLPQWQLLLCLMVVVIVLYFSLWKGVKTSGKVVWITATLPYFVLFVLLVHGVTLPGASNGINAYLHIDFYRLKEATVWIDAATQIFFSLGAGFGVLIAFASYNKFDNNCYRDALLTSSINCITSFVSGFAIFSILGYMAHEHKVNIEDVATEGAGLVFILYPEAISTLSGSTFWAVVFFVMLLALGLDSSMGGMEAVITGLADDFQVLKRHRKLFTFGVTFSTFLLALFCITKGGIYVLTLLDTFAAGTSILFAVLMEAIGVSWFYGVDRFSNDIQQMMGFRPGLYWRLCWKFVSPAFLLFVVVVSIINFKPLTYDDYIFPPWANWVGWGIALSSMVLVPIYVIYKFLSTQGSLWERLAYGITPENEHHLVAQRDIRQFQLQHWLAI

[19] = target: 5-hydroxytryptamine receptor 4 (Homo sapiens) (UniProt Q13639); assay: Inhibition of 5-HT4 receptor (unknown origin) at 30 uM
5-hydroxytryptamine receptor 4 (Homo sapiens), sequence (Q13639 whole entry): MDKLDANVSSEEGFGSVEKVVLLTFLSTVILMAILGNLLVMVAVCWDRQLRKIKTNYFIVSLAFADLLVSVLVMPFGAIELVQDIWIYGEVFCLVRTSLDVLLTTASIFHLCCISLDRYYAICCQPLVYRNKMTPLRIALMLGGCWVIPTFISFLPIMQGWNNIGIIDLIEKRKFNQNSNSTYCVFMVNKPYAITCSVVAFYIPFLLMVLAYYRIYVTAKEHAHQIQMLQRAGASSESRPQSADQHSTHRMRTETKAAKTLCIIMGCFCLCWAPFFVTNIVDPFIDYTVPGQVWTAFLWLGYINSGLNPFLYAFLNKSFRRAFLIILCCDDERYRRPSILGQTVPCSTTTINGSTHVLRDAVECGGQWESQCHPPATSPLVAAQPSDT

[20] = target: Sodium-dependent serotonin transporter (Homo sapiens) (UniProt P31645); assay: Inhibition of SERT (unknown origin) at 30 uM
Sodium-dependent serotonin transporter (Homo sapiens), sequence (P31645 whole entry, looked up): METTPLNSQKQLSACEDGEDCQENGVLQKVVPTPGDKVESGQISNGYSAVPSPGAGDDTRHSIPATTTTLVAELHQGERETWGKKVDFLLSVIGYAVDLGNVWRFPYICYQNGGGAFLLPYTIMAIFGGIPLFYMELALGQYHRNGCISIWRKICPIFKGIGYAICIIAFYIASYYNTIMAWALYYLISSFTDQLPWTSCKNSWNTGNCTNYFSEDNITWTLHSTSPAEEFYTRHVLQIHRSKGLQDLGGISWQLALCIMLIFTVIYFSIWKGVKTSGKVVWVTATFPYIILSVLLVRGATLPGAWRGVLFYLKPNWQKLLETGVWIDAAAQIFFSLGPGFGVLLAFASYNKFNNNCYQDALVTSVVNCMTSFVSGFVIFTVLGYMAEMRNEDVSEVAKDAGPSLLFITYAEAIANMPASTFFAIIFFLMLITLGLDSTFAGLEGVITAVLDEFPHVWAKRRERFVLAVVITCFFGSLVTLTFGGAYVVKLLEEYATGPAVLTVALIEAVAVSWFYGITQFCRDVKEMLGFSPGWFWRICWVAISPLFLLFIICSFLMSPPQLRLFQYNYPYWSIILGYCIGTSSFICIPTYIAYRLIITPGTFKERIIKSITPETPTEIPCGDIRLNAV

[21] = target: T1, Potassium voltage-gated channel subfamily KQT member 1 (Homo sapiens, UniProt P51787); assay: Inhibition of potassium channel IKs (unknown origin)
T1 sequence (P51787 whole entry): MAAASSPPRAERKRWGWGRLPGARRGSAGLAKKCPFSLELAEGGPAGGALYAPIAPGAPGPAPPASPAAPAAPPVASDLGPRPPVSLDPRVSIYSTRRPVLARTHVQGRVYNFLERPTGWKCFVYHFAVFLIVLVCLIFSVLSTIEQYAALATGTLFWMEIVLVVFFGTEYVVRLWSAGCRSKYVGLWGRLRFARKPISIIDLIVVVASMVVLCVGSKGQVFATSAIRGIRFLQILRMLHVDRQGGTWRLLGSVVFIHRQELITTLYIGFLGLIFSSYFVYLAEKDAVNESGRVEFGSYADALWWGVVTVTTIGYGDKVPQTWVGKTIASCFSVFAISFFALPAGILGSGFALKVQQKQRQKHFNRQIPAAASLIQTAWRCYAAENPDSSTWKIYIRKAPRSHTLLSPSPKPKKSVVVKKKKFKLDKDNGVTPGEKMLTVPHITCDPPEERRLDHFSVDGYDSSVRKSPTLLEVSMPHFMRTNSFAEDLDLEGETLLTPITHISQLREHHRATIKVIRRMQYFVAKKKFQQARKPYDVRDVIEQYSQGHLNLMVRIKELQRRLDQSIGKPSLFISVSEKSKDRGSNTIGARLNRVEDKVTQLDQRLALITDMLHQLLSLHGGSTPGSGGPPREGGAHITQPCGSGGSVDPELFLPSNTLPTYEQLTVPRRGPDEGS
Summary of the method: (§3)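 Automated IonWorks patch clamp was run on CHO or HEK cells expressing each channel. A channel-specific voltage pulse was applied before compound and again about 3 min after addition.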

[22] = target: Potassium voltage-gated channel subfamily A member 5 (Homo sapiens, UniProt P22460); assay: Inhibition of potassium channel Kv1.5 (unknown origin); summary of the method: as §3
[23] = target: Sodium channel protein type 5 subunit alpha (Homo sapiens, UniProt Q14524); assay: Inhibition of […] channel Nav1.5 (unknown origin); summary of the method: as §3
Sodium channel protein type 5 subunit alpha, sequence (Q14524 whole entry): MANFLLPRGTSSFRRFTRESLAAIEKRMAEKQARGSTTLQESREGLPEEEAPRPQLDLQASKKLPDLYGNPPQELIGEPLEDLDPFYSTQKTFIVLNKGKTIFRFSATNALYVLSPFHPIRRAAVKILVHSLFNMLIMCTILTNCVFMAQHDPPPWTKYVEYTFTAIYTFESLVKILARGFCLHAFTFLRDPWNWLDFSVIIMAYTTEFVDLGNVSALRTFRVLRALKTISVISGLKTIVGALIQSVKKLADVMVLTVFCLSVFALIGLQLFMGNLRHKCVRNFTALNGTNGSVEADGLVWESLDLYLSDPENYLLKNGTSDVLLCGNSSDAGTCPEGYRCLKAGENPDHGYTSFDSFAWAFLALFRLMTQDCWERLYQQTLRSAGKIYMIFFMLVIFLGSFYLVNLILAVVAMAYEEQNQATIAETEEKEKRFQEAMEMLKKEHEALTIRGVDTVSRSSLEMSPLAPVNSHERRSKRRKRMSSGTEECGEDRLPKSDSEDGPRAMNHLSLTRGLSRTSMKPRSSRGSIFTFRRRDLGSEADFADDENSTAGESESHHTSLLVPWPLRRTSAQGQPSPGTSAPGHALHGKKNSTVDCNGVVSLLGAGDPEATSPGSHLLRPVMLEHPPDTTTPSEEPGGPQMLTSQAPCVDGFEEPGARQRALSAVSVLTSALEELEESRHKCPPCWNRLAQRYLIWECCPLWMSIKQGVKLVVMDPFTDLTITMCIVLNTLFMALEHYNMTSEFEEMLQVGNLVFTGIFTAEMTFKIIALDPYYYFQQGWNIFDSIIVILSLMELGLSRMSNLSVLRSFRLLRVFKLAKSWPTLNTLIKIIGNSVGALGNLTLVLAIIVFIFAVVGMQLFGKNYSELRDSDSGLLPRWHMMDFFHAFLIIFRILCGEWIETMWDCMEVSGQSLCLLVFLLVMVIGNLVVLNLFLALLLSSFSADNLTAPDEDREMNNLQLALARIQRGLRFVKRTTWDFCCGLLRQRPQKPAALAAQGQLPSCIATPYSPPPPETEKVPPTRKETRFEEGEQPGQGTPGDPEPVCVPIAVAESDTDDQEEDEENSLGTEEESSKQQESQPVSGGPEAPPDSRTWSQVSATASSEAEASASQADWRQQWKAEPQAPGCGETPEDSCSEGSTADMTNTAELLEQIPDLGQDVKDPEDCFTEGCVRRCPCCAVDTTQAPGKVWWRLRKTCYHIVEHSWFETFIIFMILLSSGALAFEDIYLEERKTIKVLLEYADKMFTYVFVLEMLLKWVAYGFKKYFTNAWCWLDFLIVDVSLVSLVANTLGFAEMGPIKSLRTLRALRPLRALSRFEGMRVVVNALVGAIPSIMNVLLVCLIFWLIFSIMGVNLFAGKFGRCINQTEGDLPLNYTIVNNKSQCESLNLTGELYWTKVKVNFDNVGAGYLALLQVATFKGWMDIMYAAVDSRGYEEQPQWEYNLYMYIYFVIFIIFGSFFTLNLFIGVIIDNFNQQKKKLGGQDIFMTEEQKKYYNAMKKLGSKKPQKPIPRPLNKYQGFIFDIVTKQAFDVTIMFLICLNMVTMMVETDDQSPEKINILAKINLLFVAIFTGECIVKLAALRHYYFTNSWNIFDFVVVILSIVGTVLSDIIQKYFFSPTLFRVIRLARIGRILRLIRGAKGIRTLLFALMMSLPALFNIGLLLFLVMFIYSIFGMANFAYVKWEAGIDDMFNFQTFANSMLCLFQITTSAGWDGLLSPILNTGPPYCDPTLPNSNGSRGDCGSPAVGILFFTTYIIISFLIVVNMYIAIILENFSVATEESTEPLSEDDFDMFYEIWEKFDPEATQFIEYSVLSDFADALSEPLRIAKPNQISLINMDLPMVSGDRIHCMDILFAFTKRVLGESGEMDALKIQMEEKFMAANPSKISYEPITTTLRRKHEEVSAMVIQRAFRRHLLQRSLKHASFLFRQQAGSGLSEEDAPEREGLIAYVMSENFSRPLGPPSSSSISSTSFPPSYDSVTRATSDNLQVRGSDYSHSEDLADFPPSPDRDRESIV

[24] = target: Voltage-dependent L-type calcium channel subunit alpha-1C (Homo sapiens, UniProt Q13936); assay: Inhibition of […] channel Cav1.2 (unknown origin); summary of the method: as §3
[25] = target: Voltage-dependent T-type calcium channel subunit alpha-1H (Homo sapiens, UniProt O95180); assay: Inhibition of […] channel Cav3.2 (unknown origin); summary of the method: as §3

SMILES	solubility [1]	MIC90 (Pseudomonas aeruginosa [2])	MIC90 (Escherichia coli [3])	MIC90 (Staphylococcus aureus)	IC50 [4]	fraction unbound [7]	logD [8]	IC50 [9]	other results
CNC(Cn1c(=O)cnc2cc(F)c(OC)cc21)[C@H]1CC[C@H](NCc2ncc3c(n2)NC(=O)CO3)CC1 (mixture of isomers)	> 333 µM	> 64 µg/mL	16 µg/mL (≈ 31.3 µM)	64 µg/mL (≈ 125 µM)	39 nM				
C[C@H]1COc2c(N3CCN(C)CC3)c(F)cc3c(=O)c(C(=O)O)cn1c23.C[C@H]1COc2c(N3CCN(C)CC3)c(F)cc3c(=O)c(C(=O)O)cn1c23.O [LEVOFLOXACIN]									MIC90 (Pseudomonas aeruginosa [5]): 16 µg/mL; MIC90 (Escherichia coli [6]): 16 µg/mL; MIC90 (Klebsiella pneumoniae): 64 µg/mL
COc1ccc2ncc(=O)n(CC[C@]3(N)CC[C@H](NCc4ccc5c(n4)NC(=O)CO5)CC3)c2c1	> 333 µM	8 µg/mL (≈ 16.7 µM)	1 µg/mL (≈ 2.09 µM)	2 µg/mL (≈ 4.18 µM)	2 nM				
COc1cnc2ccc(=O)n(C[C@@H](N)[C@H]3CC[C@H](NCc4ccc5c(n4)NC(=O)CO5)CC3)c2c1	> 333 µM	16 µg/mL (≈ 33.4 µM)	8 µg/mL (≈ 16.7 µM)	128 µg/mL (≈ 267 µM)	33 nM	> 0.7	-0.84	> 100000 nM	
COc1ccc2ncc(=O)n(CC(N)C3(F)CCC(NCc4ccc5c(n4)NC(=O)CO5)CC3)c2c1 (racemic)	> 333 µM	8 µg/mL (≈ 16.1 µM)	2 µg/mL (≈ 4.03 µM)	0.5 µg/mL (≈ 1.01 µM)	5 nM	0.68	0.25	> 33000 nM	
N[C@@H](Cn1c(=O)ccc2ncc(F)cc21)[C@H]1CC[C@H](NCc2ccc3c(n2)NC(=O)CO3)CC1	> 333 µM	2 µg/mL (≈ 4.29 µM)	1 µg/mL (≈ 2.14 µM)	16 µg/mL (≈ 34.3 µM)	34 nM		-1.02	> 100000 nM	
COc1cc2c(cc1F)ncc(=O)n2C[C@H](N)[C@H]1CC[C@H](NCc2ncc3c(n2)NC(=O)CO3)CC1	> 333 µM	2 µg/mL (≈ 4.02 µM)	2 µg/mL (≈ 4.02 µM)	4 µg/mL (≈ 8.04 µM)	4 nM	0.56	-0.42	> 333000 nM	

Continued by falling MIC90 (Pseudomonas aeruginosa [2]), values first:

solubility [1]	MIC90 (Pseudomonas aeruginosa [2])	MIC90 (Escherichia coli [3])	MIC90 (Staphylococcus aureus)	IC50 [4]	fraction unbound [7]	logD [8]	SMILES	IC50 [9]	other results
> 333 µM	2 µg/mL (≈ 4.18 µM)	0.5 µg/mL (≈ 1.04 µM)	8 µg/mL (≈ 16.7 µM)	5 nM	0.71	-0.54	COc1ccc2ccc(=O)n(C[C@H](N)[C@H]3CC[C@H](NCc4ncc5c(n4)NC(=O)CO5)CC3)c2c1	> 100000 nM	
> 333 µM	2 µg/mL (≈ 4.16 µM)	0.5 µg/mL (≈ 1.04 µM)	4 µg/mL (≈ 8.32 µM)	2 nM	0.66	0.06	Cc1cc(=O)n(C[C@H](N)[C@H]2CC[C@H](NCc3ncc4c(n3)NC(=O)CO4)CC2)c2cc(F)ccc12	> 333000 nM	
> 333 µM	1 µg/mL (≈ 2.09 µM)	0.5 µg/mL (≈ 1.04 µM)	8 µg/mL (≈ 16.7 µM)	2 nM	0.78	-0.86	COc1cnc2ccc(=O)n(C[C@H](N)[C@H]3CC[C@H](NCc4ccc5c(n4)NC(=O)CO5)CC3)c2c1	> 333000 nM	MIC90 (Pseudomonas aeruginosa [5]): 4 µg/mL (≈ 8.36 µM); MIC90 (Escherichia coli [6]): 0.5 µg/mL (≈ 1.04 µM); MIC90 (Klebsiella pneumoniae): 8 µg/mL (≈ 16.7 µM); clearance [10]: 47 mL/min/kg; Vd [11]: 13 L/kg; half-life [12]: 9 h; AUC [13]: 3900 ng·h/mL; clearance [14]: 14 mL/min/kg; Vd [15]: 2.7 L/kg; half-life [16]: 8 h; AUC [17]: 3800 ng·h/mL; inhibition [18]: 52%; inhibition [19]: 32%; inhibition [20]: 32%; IC50 [21]: > 333000 nM; IC50 [22]: > 333000 nM; IC50 [23]: > 333000 nM; IC50 [24]: > 333000 nM; IC50 [25]: > 333000 nM
> 333 µM	0.5 µg/mL (≈ 1.04 µM)	0.5 µg/mL (≈ 1.04 µM)	1 µg/mL (≈ 2.09 µM)	3 nM	0.64	-0.05	Cc1cc(=O)n(C[C@H](N)[C@H]2CC[C@H](NCc3ccc4c(n3)NC(=O)CO4)CC2)c2cc(F)ccc12		
> 333 µM	0.5 µg/mL (≈ 1.04 µM)	0.5 µg/mL (≈ 1.04 µM)	1 µg/mL (≈ 2.09 µM)	1 nM	0.7	-0.36	COc1ccc2ncc(=O)n(C[C@H](N)[C@H]3CC[C@H](NCc4ccc5c(n4)NC(=O)CO5)CC3)c2c1	> 333000 nM	
> 333 µM	0.5 µg/mL (≈ 1.04 µM)	0.2 µg/mL (≈ 0.417 µM)	1 µg/mL (≈ 2.09 µM)	2 nM	0.6	-0.48	COc1ccc2ncc(=O)n(C[C@H](N)[C@H]3CC[C@H](NCc4ncc5c(n4)NC(=O)CO5)CC3)c2c1	> 333000 nM	
> 333 µM	0.25 µg/mL (≈ 0.536 µM)	< 0.06 µg/mL	1 µg/mL (≈ 2.14 µM)	28 nM	0.7	-0.41	N[C@@H](Cn1c(=O)cnc2ccc(F)cc21)[C@H]1CC[C@H](NCc2ccc3c(n2)NC(=O)CO3)CC1	174000 nM	
